Screening data from PubChem.
HIF act = HIF pathway transcriptional activation; activation, % at 7.5 µM (by protocol); U2OS HRE-luciferase reporter, luminescence; normalized: DMSO 0%, desferrioxamine 100%; 300,000 tested, 0.32% active; AID 1910;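 active = mean activation of at least 10% of the iron chelator positive control signal, with at least half of replicates also reaching 10%; inconclusive = mean and replicate majority disagree about reaching 10%; inactive = mean and most replicates under 10%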
Beta apoptosis = beta cell apoptosis inhibition. AID 435005. INS-1E cytokine-induced death, ATP luminescence, 48 h; percent of positive-control rescue, neutral wells zero. 300,000 tested, 0.8% active. protection from apoptosis, % (no concentration beside the values);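 active = Every replicate reaches about 75%, or at least half do and their mean reaches it too, limit read from the data; inconclusive = At least half of replicates reach the limit but their mean does not; inactive = Under half of replicates reach the limit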;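 also: higher means more ATP so stronger rescue from cytokine killing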
PolyA inhibitor = inhibitors of polyadenylation in S. cerevisiae; S. cerevisiae SKY197-pL101 polyadenylation reporter, beta-gal luminescence; efflux-impaired pdr1/pdr3 knockout yeast; score 100 = 6 SD above DMSO; activity score, % at 12 µM; 300,000 tested, 0.02% active;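 active = lowest replicate activity score at least 50, where 100 means six control SD above control mean; inconclusive = lowest score under 50 but half or more replicates reach 50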;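 also: yeast exposed to compound for 9 h at 30 °C; higher score means more reporter readthrough which indicates perturbed polyadenylation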
Calb FLC = C. albicans growth modulation with fluconazole; C. albicans CaCi-2 (fluconazole-resistant clinical isolate) + fluconazole, Alamar Blue growth, 48 h; growth inhibition, % (test concentration not listed); 300,000 tested, 0.57% active; AID 1979;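 active = growth inhibition above about 58% in most replicates, limit read from the data, passing the limit was not always enough; inconclusive = exactly half the replicates above a set limit; inactive = most replicates below a set limit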;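 also: all wells also contain fluconazole at 8 µg/ml as a sub-toxic cotreatment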
T cruzi inh = T. cruzi replication inhibition | T. cruzi beta-gal in NIH3T3, luminescence, 90 h | inhibition, % (test concentration not listed) | 300,000 tested, 1.4% active | AID 1885;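 active = mean inhibition across valid replicates above about 55%, limit read from the data; inconclusive = mean below that limit but half or more replicates reach it; inactive = mean below it, under half of replicates reach it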;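 also: signal also drops with host cell toxicity which is not excluded here; higher percent means less beta-gal luminescence so fewer parasites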
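System: Mouse NIH/3T3 fibroblasts infected with β-gal-expressing T. cruzi Tulahuen C4 | Quantity: NIH/3T3 cells, 5,000 per well | Reagent: 5000 reporter trypomastigotes per well | Dosing: Compound pinned at 50 nL/well, DMSO | Schedule: 3 h host attachment, then at least 90 h co-culture | Detection: GalScreen luminescence, 60 min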
CSC inhib = blocks cancer stem cells | AID 2717 | 300,000 tested, 1.1% active | cancer stem cell-like cells viability, luminescence | inhibition, % at 7.5 µM; in the data active = inhibition above about 75%; inconclusive = no clear call, values can overlap the other calls; tested in HMLE shEcad cells
Each line names hits and unclear results; the compound was inactive in the other large screens. Only some compounds are listed: those with a hit (about 3.1% of all), similar ones and a draw of the others.

CCSc1nc2sc3c(c2c(=O)n1-c1ccccc1)CCN(C)C3	none (no result: Beta apoptosis, CSC inhib)
CCSc1ccc2cc(OC)ccc2[n+]1CC	Calb FLC 75.4, T cruzi inh 54.7
COc1ccc(-c2nn(-c3ccccc3)cc2C(=O)OCC(=O)c2ccc(C)c([N+](=O)[O-])c2)cc1	Beta apoptosis 101
COc1ccc(OC)c(NC(=O)c2c3c(nc4ccccc24)CCC3)c1	Calb FLC 65.8
O=C(CN1CCCc2ccccc21)N/N=C/c1c(O)ccc2ccccc12	HIF act 16.3, Calb FLC 84.7, CSC inhib inconclusive
CCOC(=O)c1sc(NC(=O)CN2C(=O)NC3(CC(C)CC(C)(C)C3)C2=O)cc1C (stereo not drawn)	T cruzi inh 59
CCOC(=O)c1c(C)[nH]c(C)c1S(=O)(=O)N1c2ccccc2CC1C (stereo not drawn)	HIF act 32
CCOC(=O)c1c(NC(=O)C2Cc3ccccc3C(=O)O2)sc2c1CCCC2 (stereo not drawn)	Calb FLC 104
O=C(CCCCC(=O)Nc1ccc(F)cc1F)Nc1ccc(F)cc1F	Beta apoptosis 133.3
CCN1C(=O)/C(=C/C=C2/CCCN2C)OC1=S	none
Cc1nc2c(C(=O)NCCC(C)C)c[nH]n2c(=O)c1Cc1ccccc1F	Calb FLC 85
COc1ccc(Oc2nc(-c3ccccn3)nc3ccccc23)cc1	none (no result: Beta apoptosis, CSC inhib)
CC(Sc1nc(-c2ccccc2)cc(C(F)(F)F)n1)C(=O)Nc1sc2c(c1C#N)CCC2 (stereo not drawn)	T cruzi inh 56
CN(c1ccc(F)cc1)S(=O)(=O)c1ccc(Cl)c(C(=O)NC2(C)CCS(=O)(=O)C2)c1 (stereo not drawn)	none (no result: HIF act, PolyA inhibitor, Calb FLC, T cruzi inh)
Cc1cccc(C(=O)NCC(=O)OCc2cc(=O)n3ccsc3n2)c1	none (no result: CSC inhib)
CCC(NC(=S)NC1CCCCC1)c1ccccc1 (stereo not drawn)	none
Cc1cc(C)c(S(=O)(=O)N2CCCCC2CCNC(=O)C(=O)NC2CC2)c(C)c1 (stereo not drawn)	none
CC1CCN(c2nc(-c3cccnc3)nc3scc(-c4ccccc4)c23)CC1	CSC inhib 95
CCCCCCCCCCCCN1[C@@H](CC(C)=O)c2cc(F)ccc2S1(=O)=O	CSC inhib 80
CCOC(=O)c1cnc(-n2nc(C)cc2C)nc1NCCc1ccccc1	T cruzi inh 55
O=C(Nc1ccc(Cl)cc1)Nc1ccc(N2CCCC2)c(S(=O)(=O)Nc2ccccc2Cl)c1	Beta apoptosis 87
COc1ccc(CNC(=O)C2CCCN(S(=O)(=O)N3CCC(C)CC3)C2)c(OC)c1 (stereo not drawn)	none
O=c1c2ccccc2nc(-c2cccc(Cl)c2)n1O	Calb FLC inconclusive
CCCC(=O)n1nc(-c2ccc(C)cc2)nc1NCc1ccco1	none
COc1cc2c(cc1NC(=O)c1cccc(S(=O)(=O)N(C)C)c1)oc1ccccc12	CSC inhib 126.4
O=[N+]([O-])c1cc(S(=O)(=O)C(F)(F)F)ccc1Sc1nc2ccccc2[nH]1	CSC inhib 113
Cc1cc(C)c(C)c(S(=O)(=O)N2CCC(C(=O)Nc3ccc(S(=O)(=O)N4CCOCC4)cc3)CC2)c1C	none (no result: CSC inhib)
Cn1c(=O)c2c(ncn2CC(O)CNc2ccc(F)cc2)n(C)c1=O (stereo not drawn)	none
CCCCn1c(N)c(N(CCC(C)C)C(=O)COC(=O)c2ccc([N+](=O)[O-])s2)c(=O)[nH]c1=O	none (no result: HIF act, PolyA inhibitor, Calb FLC, T cruzi inh)
COc1ccc(NC(C)C(=O)N/N=C/c2ccc([N+](=O)[O-])s2)cc1 (stereo not drawn)	Calb FLC inconclusive, T cruzi inh 64.8
Cc1cc(C)c(Nc2cc(S(=O)(=O)O)c(N)c3c2C(=O)c2ccccc2C3=O)c(C)c1	CSC inhib 93.8 (no result: HIF act, PolyA inhibitor, Calb FLC, T cruzi inh)
C/C(Cl)=C/Cc1c(C)[nH]c2c(ccc3ccccc32)c1=O	none
O=C(CN(c1cccc([N+](=O)[O-])c1)S(=O)(=O)c1ccccc1)NCc1cccnc1	none
CCOc1cc(C)c(S(=O)(=O)Nc2ccc3cn[nH]c3c2)cc1C	Beta apoptosis 89.1, T cruzi inh inconclusive
c1ccc(Oc2nc(-c3ccccn3)nc3ccccc23)cc1	T cruzi inh 65.2
CCOC(=O)C(=O)NNc1ccc(F)cc1	CSC inhib 101
CCc1cccc2c(C(=O)CN3C(=O)NC(C)(c4cccc5ccccc45)C3=O)c[nH]c12 (stereo not drawn)	T cruzi inh 66, CSC inhib 104
Cc1nn(-c2ccc(Cl)cc2)c(Cl)c1/C=N/NC(=O)c1ccc(NS(=O)(=O)c2cccs2)cc1	none
Cc1c(NC(=O)CSC(=S)N2CCCC2)c(=O)n(-c2ccccc2)n1C	none
Cc1cccc(-n2ncc3c(N4CCCc5ccccc54)ncnc32)c1	CSC inhib 76
O=C(N/N=C\c1ccc([N+](=O)[O-])s1)c1cncc(Br)c1	Beta apoptosis 84, Calb FLC 108
Cc1cc(C(=O)NNC(=S)NC(C)c2ccccc2)c2ccccc2n1 (stereo not drawn)	Calb FLC 104
COc1cccc2c(SCC(=O)N/N=C/c3ccc(O)c(O)c3)cc(C)nc12	Calb FLC 92
N#CCC(=O)N/N=C\c1cccc(OC/C=C/c2ccccc2)c1	none
CC(=O)c1ccc(N=c2scc(C)n2C(C)C)cc1	Calb FLC inconclusive
Cc1ccc(Sc2ccc(NC(=O)CCN3C(=O)NC4(CCCC4)C3=O)cc2)c(C)c1	none (no result: HIF act, PolyA inhibitor, Calb FLC, T cruzi inh, CSC inhib)
Cc1nc(Nc2cnc(/C=C/c3cc(C(=O)Nc4cccc(C(F)(F)F)c4)ccc3C)cn2)cc(N2CCNCC2)n1	Beta apoptosis 107, PolyA inhibitor inconclusive, CSC inhib 136
CCc1ccc(CN(C)C(=O)CCc2nnc(CCc3cccc(OC)c3)o2)nc1	none
CC(C)NC(=O)CN1CCN(C(=O)c2ccc3oc(CCCc4ccccc4)nc3c2)CC1	none
O=C(C1=NN[C@@H]2C(=O)N(c3cccc(C(F)(F)F)c3)C(=O)[C@H]12)C(c1ccccc1)c1ccccc1	HIF act 57.4
CN1CCN(c2nc(-c3ccco3)cc(C(F)(F)F)n2)CC1	none
O=[N+]([O-])c1cc([N+](=O)[O-])c2n[nH]c(-c3ccccc3)c2c1	T cruzi inh 71
O=C(Nc1nc2c(Cl)cccc2s1)c1ccc(Br)o1	Calb FLC 54
Cc1ccccc1C(=O)Nc1ccc(N(C)C)c2ccccc12	none
CC(C)(C)c1ccc(C(=O)Nc2ccc(C(=O)NCc3cccnc3)cc2)cc1	Beta apoptosis 112.9
O=C(NCCCN1CCN(c2ccccc2F)CC1)Nc1ccc(F)cc1	none
COc1ccc(C(=O)/C=C2\Sc3ccccc3N2C)cc1	none
Oc1ccc(-c2csc(Nc3ccccn3)n2)c(O)c1	CSC inhib 103
COc1cc2c(cc1NC(=O)CSc1nc3ccccc3[nH]1)oc1ccccc12	CSC inhib 79.7
Cc1ccc(-c2nc(NC(=O)c3nn(C)cc3[N+](=O)[O-])sc2C)cc1C	Beta apoptosis 107.0, T cruzi inh 64.1 (no result: CSC inhib)
COc1ccc(C(CCNC(C)c2ccccc2)C(C)C)cc1 (stereo not drawn)	none
CCOc1cccc(-c2c(C(=O)N/N=C(\C)c3ccncc3)nnn2-c2nonc2N)c1	none (no result: Beta apoptosis)
O=C(NNC(=O)c1ccc(Cl)s1)c1csc(N2CCOCC2)n1	none
O=C1c2cccc(OCC(=O)N3N=C(c4cccs4)CC3c3ccc(F)cc3)c2CCN1Cc1cccnc1 (stereo not drawn)	none
Cc1ccc(C(C)C)cc1OCC(=O)Nc1ccc(N2CCCCC2)cc1	T cruzi inh 63
CCc1ccc(C(=O)NNc2ccc(F)cc2)cc1	Calb FLC 80 (no result: T cruzi inh)
